This note sets out measurements from ChEMBL document CHEMBL3792382, “Synthesis of new secretory phospholipase A2-inhibitory indole containing isoxazole derivatives as anti-inflammatory and anticancer agents” (Eur J Med Chem, 2016).

Usually IC50 stands for the concentration needed to halve the response being measured. As a reminder, the inhibition in vivo is how much of the control response was suppressed. Higher therefore signals strong suppression. For orientation: logP means a log measure of how a compound divides between an organic and an aqueous phase. Read a high logP as higher lipophilicity.

Data set [1] is described as follows: Inhibition of human type 2A secretory PLA2 using diheptanoyl thio-PC as substrate after 15 mins by ELISA. The method, boiled down: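 Type IIA sPLA2 from a commercial kit was incubated with inhibitor and diheptanoyl thio-PC substrate for 15 min. DTNB was then added and the thiol released by hydrolysis was read at 415 nm. Control wells held no inhibitor. % inhibition = (A control − A test)/A control × 100, and IC50 was taken from the dose-response; ursolic acid served as positive control.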
Background: In an ELISA, binding on a coated surface is turned into a signal by an enzyme label.

The test system of data set [2] is Rattus norvegicus. In words: Antiinflammatory activity against carrageenan-induced paw edema in Wistar albino rat model at 10 mg/kg, po administered 1 hr prior to carrageenan-challenge measured at 4th hr by plethysmometer. The class given is functional. The method, boiled down:
(§1)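 Rats were dosed orally 1 h before subplantar injection of 0.1 ml 1% λ-carrageenan in saline into the left hind paw, with saline in the right paw. Vehicle controls received saline 1 ml/kg p.o.; ursolic acid served as positive control. Paw volume was read by mercury plethysmometer before injection and at 1, 2, 3, 4 and 6 h. Results are % edema inhibition versus vehicle, mean ± SEM, n = 3-6, one-way ANOVA.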
Background: In the carrageenan paw model, swelling and tenderness develop within hours.

The test system of data set [3] is Rattus norvegicus. The experiment in a line: Antiinflammatory activity against carrageenan-induced paw edema in Wistar albino rat model at 10 mg/kg, po administered 1 hr prior to carrageenan-challenge measured at 3rd hr by plethysmometer. In kind it is functional. The method, boiled down:
as §1

Data set [4] in a line: Antiproliferative activity against human DU145 cells after 48 hrs by MTT assay. The class given is functional, cell-based. To be noted: DU-145, 48 h. The method, boiled down: (§2)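 Cells were grown in RPMI with 10% FCS, penicillin and streptomycin at 37 °C in humidified CO2. They were exposed to a range of concentrations for 48 h, then given MTT for 2 h at 37 °C. Formazan was dissolved in DMSO and absorbance read at 570 nm (reference 620 nm). IC50 was derived from the readings, with doxorubicin as positive control.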

Data set [5] deals with MCF7. In words: Antiproliferative activity against human MCF7 cells after 48 hrs by MTT assay. In kind it is functional, cell-based. To be noted: MCF7, 48 h. The method, boiled down:
as §2
For orientation: Tetrazolium assays rely on reduction of a dye to a coloured formazan, in cell work by metabolically active cells.

Data set [6] is described as follows: Partition coefficient, logP of the compound. The class given is physicochemical. As to conditions: octanol/water.

Turning to `Cc1ccc2[nH]cc(CNCc3cc(-c4ccc(F)c(C(F)(F)F)c4)no3)c2c1`, the 50% inhibitory concentration (IC50) in data set [1] is 10.2 µM; in data set [4], 14.2 µM; in data set [5], 10 µM. Besides, the inhibition in vivo at 10 mg/kg was 76.5% in data set [2] and 75.7% in data set [3]. Also, in data set [6], the logP came to 4.85.

The compound `COc1ccc(-c2cc(CNCc3c[nH]c4ccccc34)on2)cc1` came in with an IC50 in data set [1] of 18.2 µM. Besides, in data set [6], the logP was determined as 3.5.

`Cc1ccc(-c2cc(CNCc3c[nH]c4ccccc34)on2)cc1` gave an IC50 in data set [1] of 22.7 µM. Moreover, the logP in data set [6] was determined as 3.89.

Compound `Fc1ccc(-c2cc(CNCc3c[nH]c4ccccc34)on2)cc1C(F)(F)F` registered an IC50 in data set [1] of 21.5 µM. Moreover, the log partition coefficient (logP) in data set [6] turned out to be 4.43.

The compound `Cc1ccc(-c2cc(CNCc3c[nH]c4ccc(Br)cc34)on2)cc1` had an IC50 in data set [1] of 27.3 µM. In data set [6], this compound returned a logP of 4.67.

In turn, `COc1ccc(-c2cc(CNCc3c[nH]c4ccc(Br)cc34)on2)cc1` had an IC50 in data set [1] of 32.6 µM. Moreover, the logP in data set [6] was 4.28.

In the case of `Brc1ccc2[nH]cc(CNCc3cc(-c4ccccc4)no3)c2c1`, half-maximal inhibition in data set [1] (IC50) was put at 32.5 µM. Besides, in data set [6], the logP was 4.23.

The compound `Fc1ccc(-c2cc(CNCc3c[nH]c4ccc(Br)cc34)on2)cc1C(F)(F)F` registered an IC50 in data set [1] of 17.2 µM. The same compound gave a log partition coefficient (logP) in data set [6] of 5.21.

Take `c1ccc(-c2cc(CNCc3c[nH]c4ccccc34)on2)cc1`: in data set [1], the IC50 was 30.6 µM. Also, the logP in data set [6] is 3.44.

Regarding `O=[N+]([O-])c1ccc(-c2cc(CNCc3c[nH]c4ccccc34)on2)cc1`, 25.6 µM corresponded to half-maximal inhibition in data set [1] (IC50). In data set [6], this compound showed a logP of 3.4.

Compound `Cc1ccc(-c2cc(CNCc3c[nH]c4ccc(C)cc34)on2)cc1` displayed an IC50 in data set [1] of 21.6 µM. Further, the logP in data set [6] came to 4.33.

Compound `COc1ccc(-c2cc(CNCc3c[nH]c4ccc(C)cc34)on2)cc1` displayed a concentration for half-maximal inhibition (IC50) in data set [1] of 24.6 µM. The same compound displayed a logP in data set [6] of 3.92.

As to `O=[N+]([O-])c1ccc(-c2cc(CNCc3c[nH]c4ccc(Br)cc34)on2)cc1`, the IC50 in data set [1] was 22.4 µM. The compound further gave a logP in data set [6] of 4.19.

`Cc1ccc2[nH]cc(CNCc3cc(-c4ccccc4)no3)c2c1` gave an IC50 in data set [1] of 27.9 µM. Moreover, the logP in data set [6] was found to be 3.87.

In data set [1], `Cc1ccc2[nH]cc(CNCc3cc(-c4ccc([N+](=O)[O-])cc4)no3)c2c1` came in with an IC50 of 19.4 µM. In addition, the logP in data set [6] was 3.83.

In turn, `COc1cccc2c1C(=O)c1c(O)c3c(c(O)c1C2=O)C[C@@](O)(C(=O)CO)C[C@@H]3O[C@H]1C[C@H](N)[C@H](O)[C@H](C)O1` [DOXORUBICIN] registered an IC50 in data set [4] of 4.75 µM.

`C[C@H]1[C@H](C)CC[C@]2(C(=O)O)CC[C@]3(C)C(=CC[C@@H]4[C@@]5(C)CC[C@H](O)C(C)(C)[C@@H]5CC[C@]43C)[C@H]12` [URSOLIC ACID] showed an IC50 in data set [1] of 12.6 µM. Also, the figures for the inhibition in vivo at 10 mg/kg in data set [2] and in data set [3] were 75.2% and 73%, respectively.
